High-throughput results deposited in PubChem by Johns Hopkins Ion Channel Center.
KCNK9 inh = human KCNK9 channel inhibition; AID 488922; B-score at 10 µM; HEK293 KCNK9, FluxOR thallium flux fluorescence; hits give low values; hit rate 1.2% among 310,000; Q9NPC2;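 active = ratio B-score over 3 SD below the library mean, with starting fluorescence within 5 SD of its mean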;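 note: negative B-score means less thallium flux so channel inhibition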
hERG protect = compounds protecting human hERG from proarrhythmic drug block; Q12809; CHO-hERG, FluxOR thallium flux, dofetilide IC70 present; activation (rescue from dofetilide block), less the hit threshold, % at 10 µM; hit rate 0.51% among 310,000;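 active = activation above the mean of controls blocked by dofetilide plus 5 SD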;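 note: thallium influx through hERG after potassium depolarization seen as dye fluorescence rise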
KCNK3 inh = human KCNK3 channel inhibition, primary screen; B-score at 10 µM; hit rate 0.84% among 340,000; CHO-KCNK3 thallium flux, FluxOR fluorescence; hits give low values; AID 602410;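 active = B-score under library mean minus 4 SD, starting fluorescence ratio at most library mean plus 5 SD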;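 note: more negative B-score means stronger inhibition of thallium flux through KCNK3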
KCNQ1 act = potentiates or activates the human KCNQ1 potassium channel | CHO-K1 KCNQ1, thallium flux FluxOR fluorescence; hits give high values | hit rate 0.35% among 310,000 | AID 2648 | B-score at 10 µM | P51787;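 active = fluorescence ratio B-score, a plate-corrected score, at least three library SD, with initial intensity B-score within 5 SD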
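assay system = CHO-K1 cells stably expressing KCNQ1 | medium = assay buffer, equal DMSO in all wells | timing = 37 °C overnight plating, 90-min dark dye load, 20-min compound pretreatment | measured by = kinetic FluxOR thallium fluorescence, 10-s 1-Hz baseline, 110-s post-stimulus read | measure = fluorescence change relative to baseline, converted to B score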
Kir21 inh = inhibitors of mouse Kir2.1 inward-rectifier potassium channel. P35561. hit rate 0.85% among 310,000. HEK293-Kir2.1, FluxOR thallium flux fluorescence; hits give low values. B-score at 10 µM;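 active = fluorescence ratio B-score at or below minus 3 SD of library scores, with starting-brightness B-score within 2 SD, cut at about -4.2 in these data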;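 note: channel flux triggered by added potassium and thallium sulfate stimulus; B-score of peak minus minimum fluorescence over baseline after thallium stimulus; more negative B-score means stronger Kir2.1 block with less thallium influx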
Target sequence (P35561 whole entry, looked up): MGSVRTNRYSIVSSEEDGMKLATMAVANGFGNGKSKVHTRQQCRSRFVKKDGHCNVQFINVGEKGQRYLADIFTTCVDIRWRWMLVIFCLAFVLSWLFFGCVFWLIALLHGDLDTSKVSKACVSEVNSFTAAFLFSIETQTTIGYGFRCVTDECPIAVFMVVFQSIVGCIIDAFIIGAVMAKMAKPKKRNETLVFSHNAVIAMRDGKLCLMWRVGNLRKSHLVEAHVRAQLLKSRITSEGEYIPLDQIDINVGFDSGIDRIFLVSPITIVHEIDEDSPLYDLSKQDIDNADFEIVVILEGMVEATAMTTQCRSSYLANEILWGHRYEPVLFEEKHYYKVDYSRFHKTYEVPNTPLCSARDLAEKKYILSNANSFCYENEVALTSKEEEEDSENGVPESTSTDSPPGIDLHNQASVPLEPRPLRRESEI
KCNQ1 block = human KCNQ1 channel inhibition; P51787; CHO-K1 KCNQ1, FluxOR thallium flux fluorescence; hits give high values; B-score at 10 µM; hit rate 1.3% among 310,000;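 active = compounds whose thallium flux B-score, printed positive for inhibition, exceeds three library SD while starting fluorescence stays within three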;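 note: channel opened by potassium depolarization with thallium stimulus after 20 min compound exposure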
* hit, by the source's call; i = inactive; x = not tested or not shown. Hits are enriched below; roughly 3.8% of the tested compounds scored in any of these assays.

SMILES | KCNK9 inh | hERG protect | KCNK3 inh | KCNQ1 act | Kir21 inh | KCNQ1 block
CCOC(=O)c1c(NC(=O)COC(=O)CCOc2cc(C)ccc2C)sc(C(=O)N(C)C)c1C | x | x | i | x | x | x
COc1ccc(N2CC(C(=O)N[C@@H](CC(C)C)C(=O)NC3CCCC3)CC2=O)cc1 (some centres undefined) | i | -12 | i | i | 0.02 | i
COC(=O)[C@@H](c1ccccc1)N(C)S(=O)(=O)c1cccc(S(=O)(=O)N(C)[C@@H](C(=O)OC)c2ccccc2)c1 | -7* | -3 | i | i | 0.47 | i
O=C(NCc1ccc(F)cc1)c1ccc(N2CCc3ccccc32)c([N+](=O)[O-])c1 | i | -10 | i | i | -5.4* | i
COC(=O)c1ccc(CO/N=C/c2cccc([N+](=O)[O-])c2)cc1 | -6.7* | -1 | i | i | 0.63 | i
c1ccc(-c2nc(-c3cccs3)[nH]c2-c2ccccc2)cc1 | i | -4 | i | i | 1.2 | i
CCN(CC)S(=O)(=O)c1cccc(NC(=O)CCNC(=O)NC23CC4CC(CC(C4)C2)C3)c1 | i | -13 | i | i | 0.79 | 8*
Cc1csc(NC(=O)CCS(=O)(=O)c2ccc(Br)cc2)n1 | i | 0 | i | i | -4.3* | i
COc1ccccc1Nc1cc(C)nc(Nc2ccccc2OC)n1 | x | x | i | x | x | x
COc1ccc(C(=O)On2c(-c3ccc(Br)cc3)nc3ccccc3c2=O)cc1 | i | 1 | i | 10* | -0.2 | i
Cc1nc(NC(=O)CSc2nnnn2Cc2ccccc2)sc1C | i | 5.0* | i | i | -1 | i
Cc1ccc(C(=O)N(C)CC(=O)Nc2ccc(Cl)c(C(F)(F)F)c2)cc1S(=O)(=O)N1CCCCC1 | x | x | -11* | x | x | x
N=c1n(N)c2ccccc2n1CC(=O)c1ccc(Br)cc1 | i | -9 | i | i | -5.5* | i
Cc1ccc2oc(C(=O)N(Cc3ccccc3)C3CCS(=O)(=O)C3)c(C)c2c1 (centres undefined) | i | 0 | i | i | 5.9e-16 | i
Fc1ccc(NC(=S)NCCc2ccc(Cl)cc2)cc1 | i | -22 | i | i | -4.4* | i
Cc1sc(NC(=O)c2ccccc2)c(C(=O)NC(C)C)c1C | i | -4 | i | i | -1.2 | i
CCCC(C(=O)NC(C)(C)C)N(Cc1ccccc1Cl)C(=O)c1snc(C(N)=O)c1N (centres undefined) | i | -12 | i | i | -1.6 | 7*
COc1ccc(C(C)=O)cc1COC(=O)c1cccnc1Cl | i | -4 | i | i | 1.1 | i
Cn1c(=O)c2sccc2n2c(CCCC(=O)N3CCN(c4ccccn4)CC3)nnc12 | i | -10 | i | i | 1.8 | i
N#Cc1cccc(C#N)c1Oc1ccc(N)cc1 | -6.8* | -4 | i | i | -0.24 | i
CCc1nnc(NC(=O)c2cccc(S(=O)(=O)N3CCN(c4ccccc4)CC3)c2)s1 | i | 5.5* | i | i | 1.1 | i
CO/N=C/NC(=O)Cc1cn(-c2ncc(C(F)(F)F)cc2Cl)c2ccccc12 | i | -9 | i | i | -0.75 | i
Cc1c(CCOC(=O)CC23CC4CC(CC(C4)C2)C3)sc[n+]1Cc1ccccc1 | i | -17 | i | i | -1.8 | 7*
COc1cc(C(CCN2CCCC2)c2c(OC)cc(OC)c3ccc(=O)oc23)cc(OC)c1OC (centres undefined) | i | -5 | i | i | 1.8 | i
Cc1ccc(Cl)cc1N1CCN(Cc2nnnn2C2CCCCC2)CC1 | i | -16 | -11* | i | 0.33 | i
SMILES | KCNK9 inh | hERG protect | KCNK3 inh | KCNQ1 act | Kir21 inh | KCNQ1 block
CC1=C(C(=O)N2CCCC(CCC(=O)NCc3ccccc3F)C2)OCCO1 (centres undefined) | i | -7 | i | i | -0.01 | i
COCCCNCCCCOc1c(Cl)cc(C)cc1Br | i | -17 | i | i | -6* | i
C=CCNCC(=O)Nc1ccccc1SCC(=O)Nc1ccsc1C(=O)OC | i | -9 | i | i | -2.3 | i
O=C(NC(=S)Nc1ccccc1F)c1ccc(Br)o1 | i | 32* | i | 77* | -0.25 | i
Cc1ccc(O)c(-c2cc(-c3ccccc3C)[nH]n2)c1 | -7.4* | -7 | i | i | 0.84 | i
COC(=O)COc1cc(OCC(=O)OC)c2c(-c3ccccc3)cc(=O)oc2c1 | i | -9 | i | i | -1.3 | i
C=CCc1ccc(OCCCCOc2ccc(C(=O)O)cc2)c(OC)c1 | i | -4 | i | i | 0.79 | i
O=c1c(O)c(-c2cccs2)oc2ccc(Cl)cc12 | i | 35* | i | 72* | -7.4 | i
Nc1cc(C(=O)c2cccs2)ccc1Cl | -6.8* | -4 | i | i | -0.01 | i
COc1ccccc1N(Cc1cc(=O)[nH]c2ccccc12)C(=O)c1ccc([N+](=O)[O-])cc1 | i | -7 | i | i | -2.3 | i
Cc1ccc(N(CC(=O)Nc2cc(Cl)ccc2Oc2ccccc2)S(C)(=O)=O)cc1C | -7.5* | -6 | i | i | 0.77 | i
Cc1cc(C)c(OCCCCNCc2ccccc2)c(Cl)c1 | i | -16 | i | i | -12* | i
COc1ccc(C(CNC(=O)c2cccc(S(=O)(=O)NCc3ccccc3)c2)N(C)C)cc1 (centres undefined) | i | -8 | i | i | -0.05 | i
CCN(CC)CCN(C(=O)c1ccc2c(c1)CCCC2)c1nc2c(C)cccc2s1 | i | -14 | i | i | -0.38 | 8*
COc1ccc(-c2nc3ccccc3nc2-c2ccc(OC)c(OC)c2)cc1OC | i | -6 | i | i | 0.04 | i
CC(O)[C@H]1CNC(=O)C(=O)N1CC1(c2ccccc2)CC1 (some centres undefined) | i | -9 | i | i | 0.57 | i
CC(C)CCNC(=O)C1CCCCN1S(=O)(=O)c1ccc(F)cc1 (centres undefined) | i | 5.0* | i | i | -0.06 | i
CN(Cc1ccc(F)cc1)C(=O)c1cccc(S(=O)(=O)N2CCN(c3ccc(F)cc3)CC2)c1 | i | -12 | i | i | -0.01 | i
COc1ccc(C2CC(c3ccccc3)=NN2c2ccc(C(N)=O)cc2)cc1 (centres undefined) | i | -8 | i | i | -0.04 | 10*
